Measurements reported in ChEMBL document CHEMBL4004799, “Octaminomycins A and B, Cyclic Octadepsipeptides Active against Plasmodium falciparum” (J Nat Prod, 2017).
The source made the active and inactive calls. The rule behind the calls is not given here. Where a SMILES comes first, the peptide text is derived from it. Bridges are numbered along the chain shown (N, C = ends). [ ]: non-standard residue; d: D form. The star is where a group is joined. NMeY = CN[C@@H](Cc1ccc(O)cc1)C(=O)O; Propionyl = CCC(=O)*

Tests used:
[1] = tested on: Candida albicans; experiment: Antimicrobial activity against Candida albicans JCM1542 up to 30 uM after 24 hrs by broth microdilution assay; format: functional
[2] = tested on: HL-60; experiment: Cytotoxicity against human HL60 cells after 48 hrs by WST-8 assay; format: cell-based; conditions: HL-60, 48 h
Summary of the method: (§1)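 Cells were seeded in 96-well plates and exposed to compounds for 48 h. HL-60 cells were grown at 37 °C in RPMI-1640 with 10% FBS. tsFT210 cells, a mouse FM3A cdc2 temperature-sensitive mutant, were grown at 32 °C in RPMI-1640 with 5% calf serum. WST-8 was added at 1/10 volume for 1 h, and growth was read as absorbance at 450 nm.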

[3] = tested on: Pyricularia oryzae; experiment: Antimicrobial activity against Pyricularia oryzae kita-1 up to 30 uM after 48 hrs by broth microdilution assay; format: functional
[4] = tested on: Plasmodium falciparum; experiment: Antimalarial activity against chloroquine-sensitive Plasmodium falciparum 3D7; format: functional
Summary of the method: (§2)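 P. falciparum strains maintained at 37 °C under 5.0% CO2 in human erythrocytes (3% hematocrit), RPMI1640 with 10% human plasma; assay run per an earlier published method; IC50 in μM.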

[5] = tested on: Plasmodium falciparum; experiment: Antimalarial activity against chloroquine-resistant Plasmodium falciparum K1; format: functional; summary of the method: as §2
[6] = tested on: Aspergillus fumigatus; experiment: Antimicrobial activity against Aspergillus fumigatus Af293 up to 30 uM after 48 hrs by broth microdilution assay; format: functional
[7] = tested on: NRK; experiment: Cytotoxicity against rat NRK cells infected with temperature-sensitive mutant of Rous sarcoma virus after 48 hrs by WST-8 assay; format: cell-based
Summary of the method: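 Rat kidney cells infected with ts25 (T-class Rous sarcoma virus Prague mutant) grown at permissive 32 °C in MEM + 10% calf serum; […] cells/well seeded, compounds applied 48 h; WST-8 (1/10 volume) added for 1 h, growth read as absorbance at 450 nm.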

[8] = tested on: Plasmodium falciparum; experiment: Antimalarial activity against chloroquine-resistant Plasmodium falciparum Dd2; format: functional; summary of the method: as §2
[9] = tested on: Escherichia coli; experiment: Antimicrobial activity against Escherichia coli HO141 up to 30 uM after 24 hrs by broth microdilution assay; format: functional
[10] = Cytotoxicity against temperature-sensitive mouse FT210 cells after 48 hrs by WST-8 assay; format: cell-based; conditions: FT210, 48 h; summary of the method: as §1
[11] = tested on: Staphylococcus aureus; experiment: Antimicrobial activity against Staphylococcus aureus 209 up to 30 uM after 24 hrs by broth microdilution assay; format: functional
[12] = tested on: HeLa; experiment: Cytotoxicity against human HeLa cells after 48 hrs by WST-8 assay; format: cell-based

| SMILES | Activity [1] | IC50 [2] [nM] | Activity [3] | IC50 [4] [nM] | IC50 [5] [nM] | Activity [6] | IC50 [7] [nM] | IC50 [8] [nM] | Activity [9] | IC50 [10] [nM] | Activity [11] | IC50 [12] [nM] |
| --- | --- | --- | --- | --- | --- | --- | --- | --- | --- | --- | --- | --- |
| CC(=O)N[C@@H]1C(=O)N[C@@H](Cc2ccccc2)C(=O)N[C@H](CC(C)C)C(=O)N[C@@H](C(C)C)C(=O)N2CCC[C@H]2C(=O)N[C@@H](CC(C)C)C(=O)N(C)[C@@H](Cc2ccc(O)cc2)C(=O)N2CCC[C@H]2C(=O)O[C@@H]1C (Ac-TF[dL]VPL[NMeY]P; ester 1-C) | inactive | > 30000 | inactive | 1500 | 830 | inactive | > 30000 | 1100 | inactive | > 30000 | inactive | > 30000 |
| CCC(=O)N[C@@H]1C(=O)N[C@@H](Cc2ccccc2)C(=O)N[C@H](CC(C)C)C(=O)N[C@@H](C(C)C)C(=O)N2CCC[C@H]2C(=O)N[C@@H](CC(C)C)C(=O)N(C)[C@@H](Cc2ccc(O)cc2)C(=O)N2CCC[C@H]2C(=O)O[C@@H]1C (Propionyl-TF[dL]VPL[NMeY]P; ester 1-C) | inactive | > 30000 | inactive | 1500 | 1300 | inactive | > 30000 | 1600 | inactive | > 30000 | inactive | > 30000 |
